Consider eight compounds from ChEMBL document CHEMBL1143895, “Core-modified porphyrins. Part 6: Effects of lipophilicity and core structures on physicochemical and biological properties in vitro” (Bioorg Med Chem, 2008).

Series [1] deals with R3230AC. As to the kind of experiment: Cytotoxicity in rat R3230AC cells irradiated with 10.8J/cm^2 of water filtered halogen light after 24 hrs by MTT assay. The conditions noted are these: light or radiation study. It counts as functional, cell-based. In a few lines:
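R3230AC rodent mammary adenocarcinoma cells in α-MEM with 10% bovine growth serum, seeded 1.0–1.5×10^4 cells/well and grown 24 h at 37 °C, 5% CO2. Porphyrin in complete medium for 24 h, rinsed with saline, then irradiated 1 h in clear serum-free medium with water-filtered halogen light (400–850 nm, 3 mW/cm², 10.8 J/cm²). Given complete medium, 24 h dark, then MTT vs light-only controls. IC50 from Hill fit; ≥3 experiments in duplicate.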
On the technique in general: Tetrazolium dyes change colour on reduction, which living cells bring about.

The subject of series [2] is R3230AC. As to the kind of experiment: Drug uptake in rat R3230AC assessed as intracellular accumulation per cell at 10 uM after 24 hrs. Type of series: ADME, cell-based. In a few lines:
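R3230AC cells seeded 2.0–3.0×10^4/well and grown 24 h. Porphyrin from a 2 mM DMSO stock, diluted in complete medium to 10 μM final, 24 h at 37 °C. Monolayer rinsed twice with 0.9% NaCl and lysed in DMSO. Porphyrin fluorescence read and converted through a DMSO standard curve to fmol/cell. Mean with SEM.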

Series [3] is described as follows: Lipophilicity, log D at pH 7.4. Type of series: physicochemical. The conditions noted are these: buffer. In a few lines:
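Shake-flask method: porphyrin dissolved in equal volumes of n-octanol and pH 7.4 phosphate buffer, sonicated 30 min, left to settle 4 h. Each phase measured by UV-vis absorbance and reported as log D7.4.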

Series [4] has as its system R3230AC. The series can be described thus: Cytotoxicity in rat R3230AC cells under dark condition upto 10 uM after 24 hrs by MTT assay. Type of series: functional, cell-based. The method in brief:
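Dark toxicity in R3230AC cells, seeded 1.0–1.5×10^4 cells/well and grown 24 h at 37 °C, 5% CO2. Porphyrin up to 10 μM in complete medium for 24 h, rinsed with saline. Cells held 1 h in the dark in clear serum-free medium, then 24 h in complete medium before MTT, read as percent of untreated dark controls.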

A short description of series [5]: Singlet oxygen generation assessed as DPBF oxidation at 1 uM. It counts as functional. In a few lines:
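DPBF consumption by singlet oxygen from the irradiated porphyrin, with stirring under 3 mW/cm² light. UV absorbance of DPBF read every 2 min up to 10 min, expressed as percent DPBF oxidized.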

Usually IC50 stands for the midpoint of a concentration-inhibition curve. Read a low IC50 as greater potency in that assay. As usually defined, the logD is lipophilicity at a set pH, counting ionised and neutral species. In the series with R3230AC [1], `O=C(O)COc1ccc(-c2c3nc(c(-c4ccccc4)c4ccc(s4)c(-c4ccccc4)c4nc(c(-c5ccc(OCC(=O)O)cc5)c5ccc2s5)[C@H](O)[C@@H]4O)C=C3)cc1` showed an IC50 of 2570 nM. Also, in the series on R3230AC [2], the Drug uptake was found to be 0.11 fmol. Moreover, the logD in series [3] is -0.5. The figures for the Activity entry (in the series on R3230AC [4]; in series [5]) were “Not toxic” and 62%, respectively.
`O[C@@H]1c2nc(c(-c3ccccc3)c3ccc(s3)c(-c3ccccc3)c3nc(c(-c4ccccc4)c4ccc(s4)c2-c2ccccc2)C=C3)[C@@H]1O`: in the series on R3230AC [1], inhibition was half-maximal at 180 nM (IC50). In addition, the Drug uptake in the series on R3230AC [2] is 4.5 fmol. This compound also yielded a logD in series [3] of over 2. Further, the results for the Activity entry (in the series with R3230AC [4]; in series [5]) were “Not toxic” and 78%, respectively.
The matching figures for `CC(C)(C)c1ccc(-c2c3nc(c(-c4ccc(OCC(=O)O)cc4)c4ccc(s4)c(-c4ccccc4)c4nc(c(-c5ccccc5)c5ccc2s5)C=C4)C=C3)cc1`: 590 nM, 0.46 fmol, over 2, “Not toxic” and 75%.
The matching figures for `O=C(O)COc1ccc(-c2c3nc(c(-c4ccccc4)c4ccc(s4)c(-c4ccccc4)c4nc(c(-c5ccc(OCC(=O)O)cc5)c5ccc2s5)C=C4)C=C3)cc1`: 130 nM, 0.59 fmol, 0.1, “Not toxic” and 68%.
The matching figures for `O=C(O)COc1ccc(-c2c3nc(c(-c4ccccc4)c4ccc(s4)c(-c4ccccc4)c4nc(c(-c5ccccc5)c5ccc2s5)C=C4)C=C3)cc1`: 260 nM, 0.31 fmol, 1.6, “Not toxic” and 78%.
Compound `O=C(O)COc1c(OCC(=O)O)c2cc3nc(c(-c4ccccc4)c4ccc([nH]4)c(-c4ccccc4)c4nc(cc1s2)C=C4)C=C3` [THIAPORPHYRIN] showed an IC50 in the series with R3230AC [1] of 2280 nM. Besides, in the series with R3230AC [2], the Drug uptake is reported as 0.16 fmol. The logD in series [3] turned out to be 0.8. Moreover, the Activity entry with R3230AC [4] was “Not toxic”; in series [5] it was 48%.
In turn, `O=S(=O)([O-])c1ccc(-c2c3nc(c(-c4ccc(F)cc4)c4ccc(s4)c(-c4ccc(F)cc4)c4nc(c(-c5ccc(F)cc5)c5ccc2s5)C=C4)C=C3)cc1.[Na+]` returned an IC50 in the series with R3230AC [1] of 770 nM. For the same compound, the Drug uptake in the series with R3230AC [2] turned out to be 0.3 fmol. For the same compound, in series [3], the logD amounted to 0.8. The figures for the Activity result (in the series on R3230AC [4]; in series [5]) were “Not toxic” and 64%, respectively.
Consider `O=C(O)COc1ccc(-c2c3nc(c(-c4ccc(F)cc4)c4ccc(s4)c(-c4ccc(F)cc4)c4nc(c(-c5ccc(F)cc5)c5ccc2s5)C=C4)C=C3)cc1`, for which it took 380 nM to reach half-maximal inhibition with R3230AC [1] (IC50). In the series on R3230AC [2], the Drug uptake is reported as 0.33 fmol. In series [3], the logD was 1.8. Moreover, the Activity result with R3230AC [4] was “Not toxic”; in series [5] it was 75%.
